Reference: ChEMBL document CHEMBL3098047, “Design, synthesis and structure-activity relationships of substituted oxazole-benzamide antibacterial inhibitors of FtsZ” (Bioorg Med Chem Lett, 2014)
Values after ≈ are worked out from the molar mass of the structure shown.

Columns and labels:
[1] = Kinetic solubility of the compound in PBS buffer at pH 7.4 after 24 hrs by turbidimetric method; format: physicochemical; conditions: read-out: Kinetic_solubility
Outline: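 Turbidimetric: doubling dilutions in DMSO diluted twenty-fold into PBS pH 7.4, equilibrated 24 h at room temperature, absorbance read at 620 nm. Value is highest concentration with no measurable precipitate.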

Staphylococcus aureus [2] = experiment: Antibacterial activity against Staphylococcus aureus ATCC 29213 by broth microdilution method; format: functional
Outline: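 Broth microdilution MIC per CLSI guidelines against S. aureus ATCC 29213; MIC in µg/mL.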

[3] = target: T1, Cell division protein FtsZ (Staphylococcus aureus) (UniProt P0A031); experiment: Inhibition of Staphylococcus aureus ATCC 29213 FtsZ-mediated cell division phenotype
T1 sequence (whole entry): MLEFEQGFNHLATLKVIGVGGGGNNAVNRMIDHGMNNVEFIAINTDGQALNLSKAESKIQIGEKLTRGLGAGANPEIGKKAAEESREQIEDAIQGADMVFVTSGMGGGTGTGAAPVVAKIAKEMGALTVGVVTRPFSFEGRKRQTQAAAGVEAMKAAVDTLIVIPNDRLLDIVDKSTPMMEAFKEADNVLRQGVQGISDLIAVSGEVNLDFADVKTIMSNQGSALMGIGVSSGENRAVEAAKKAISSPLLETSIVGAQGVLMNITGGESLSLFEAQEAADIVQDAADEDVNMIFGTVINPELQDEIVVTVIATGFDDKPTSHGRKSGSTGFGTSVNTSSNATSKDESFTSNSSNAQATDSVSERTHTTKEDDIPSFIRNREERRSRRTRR
Outline: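 S. aureus ATCC 29213 cell division inhibition assay run alongside MIC testing; value is the lowest concentration at which an inhibition of cell division phenotype was seen (µg/mL).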

Staphylococcus aureus [4] = experiment: Antibacterial activity against Staphylococcus aureus harboring FtsZ G196A mutant by broth microdilution method; format: functional
Outline: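 S. aureus ATCC 29213 derivative with G196A substitution in FtsZ; MIC by broth microdilution following CLSI guidelines; reported in µg/mL.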

[5] = Clearance in Balb/c mouse at 3 mg/kg, iv by LC-MS/MS analysis; format: ADME, organism-based; parameters: dose 3 mg/kg, route intravenous; conditions: in vivo
[6] = Initial plasma concentration in Balb/c mouse at 3 mg/kg, iv by LC-MS/MS analysis; format: ADME, organism-based; parameters: dose 3 mg/kg, route intravenous
[7] = Volume of distribution in Balb/c mouse at 3 mg/kg, iv by LC-MS/MS analysis; format: ADME, organism-based; parameters: dose 3 mg/kg, route intravenous; conditions: in vivo
[8] = Half life in Balb/c mouse at 3 mg/kg, iv by LC-MS/MS analysis; format: ADME, organism-based; parameters: dose 3 mg/kg, route intravenous; conditions: in vivo
[9] = AUC in Balb/c mouse at 3 mg/kg, iv by LC-MS/MS analysis; format: ADME, organism-based; parameters: dose 3 mg/kg, route intravenous; conditions: plasma

SMILES | MIC (Staphylococcus aureus [2]) [µg/mL] | MIC [3] [µg/mL] | MIC (Staphylococcus aureus [4]) [µg/mL] | also measured
NC(=O)c1c(F)ccc(OC(COC(=O)NCCN2CCCC2)c2nc(-c3ccc(C(F)(F)F)cc3)c(Br)o2)c1F (racemic) |  |  |  | solubility kinetic at 24 h [1]: 400 µg/mL (≈ 618 µM)
NC(=O)c1c(F)ccc(OC(COC(=O)NCC(=O)O)c2nc(-c3ccc(C(F)(F)F)cc3)c(Br)o2)c1F (racemic) |  |  |  | solubility kinetic at 24 h [1]: 800 µg/mL (≈ 1320 µM)
CC(=O)OCC(Oc1ccc(F)c(C(N)=O)c1F)c1nc(-c2ccc(C(F)(F)F)cc2)c(Br)o1 (racemic) | 0.5 (≈ 0.91 µM) | 0.5 (≈ 0.91 µM) |  | solubility kinetic at 24 h [1]: 25 µg/mL (≈ 45.5 µM)
NC(=O)c1c(F)ccc(OCc2nc3cc(Cl)cnc3s2)c1F | 1 (≈ 2.81 µM) | 0.5 (≈ 1.41 µM) | > 64 | 
CC(Oc1ccc(F)c(C(N)=O)c1F)c1nc(-c2ccc(C(F)(F)F)cc2)c(Br)o1 (racemic) | 0.06 (≈ 0.122 µM) | 0.06 (≈ 0.122 µM) |  | clearance [5]: 22 mL/min/kg; C0 [6]: 2000 ng/mL; Vd [7]: 2 L/kg; half-life [8]: 1.05 h; AUC [9]: 2200 ng·h/mL
Cc1oc(COc2ccc(F)c(C(N)=O)c2F)nc1-c1ccc(Cl)cc1 | 0.5 (≈ 1.32 µM) | 0.5 (≈ 1.32 µM) | > 64 | 
NC(=O)c1c(F)ccc(OC(c2cccnc2)c2nc(-c3ccc(Cl)cc3)c(Br)o2)c1F (racemic) | 4 (≈ 7.68 µM) | 4 (≈ 7.68 µM) |  | 
NC(=O)c1c(F)ccc(OCc2nc(-c3ccccc3)co2)c1F | 16 (≈ 48.4 µM) | 16 (≈ 48.4 µM) | > 64 | 
NC(=O)c1c(F)ccc(OC(COC(=O)CCC(=O)O)c2nc(-c3ccc(C(F)(F)F)cc3)c(Br)o2)c1F (racemic) |  |  |  | solubility kinetic at 24 h [1]: 200 µg/mL (≈ 329 µM)
NC(=O)c1c(F)ccc(OCc2nc(-c3ccc(Cl)cc3)c(Br)o2)c1F | 0.06 (≈ 0.135 µM) | 0.03 (≈ 0.0676 µM) | 2 (≈ 4.51 µM) | 
NC(=O)c1c(F)ccc(O[C@H](CO)c2nc(-c3ccc(C(F)(F)F)cc3)c(Br)o2)c1F | 0.12 (≈ 0.237 µM) | 0.25 (≈ 0.493 µM) | 4 (≈ 7.89 µM) | 
NC(=O)c1c(F)ccc(OC(COC(=O)Nc2nnn[nH]2)c2nc(-c3ccc(C(F)(F)F)cc3)c(Br)o2)c1F (racemic) |  |  |  | solubility kinetic at 24 h [1]: 800 µg/mL (≈ 1290 µM)
NC(=O)c1c(F)ccc(OC(CCCO)c2nc(-c3ccc(C(F)(F)F)cc3)c(Br)o2)c1F (racemic) | 1 (≈ 1.87 µM) | 1 (≈ 1.87 µM) |  | solubility kinetic at 24 h [1]: 50 µg/mL (≈ 93.4 µM)
COc1ccc(-c2coc(COc3ccc(F)c(C(N)=O)c3F)n2)cc1 | 2 (≈ 5.55 µM) | 2 (≈ 5.55 µM) | > 64 | 
N#Cc1oc(COc2ccc(F)c(C(N)=O)c2F)nc1-c1ccc(C(F)(F)F)cc1 | 2 (≈ 4.72 µM) | 4 (≈ 9.45 µM) | > 64 | 
NC(=O)c1c(F)ccc(OC(COC(=O)NCCc2c[nH]cn2)c2nc(-c3ccc(C(F)(F)F)cc3)c(Br)o2)c1F (racemic) |  |  |  | solubility kinetic at 24 h [1]: 100 µg/mL (≈ 155 µM)
CNCCNC(=O)OCC(Oc1ccc(F)c(C(N)=O)c1F)c1nc(-c2ccc(C(F)(F)F)cc2)c(Br)o1 (racemic) |  |  |  | solubility kinetic at 24 h [1]: 200 µg/mL (≈ 329 µM)
NC(=O)c1c(F)ccc(OCc2nc(-c3ccc(O)cc3)co2)c1F | 8 (≈ 23.1 µM) | 8 (≈ 23.1 µM) | > 64 | 
CCC(Oc1ccc(F)c(C(N)=O)c1F)c1nc(-c2ccc(Cl)cc2)c(Br)o1 (racemic) | 2 (≈ 4.24 µM) | 1 (≈ 2.12 µM) |  | 
NC(=O)c1c(F)ccc(O[C@@H](CO)c2nc(-c3ccc(C(F)(F)F)cc3)c(Br)o2)c1F | 16 (≈ 31.5 µM) | 16 (≈ 31.5 µM) | 64 (≈ 126 µM) | 
NC(=O)c1c(F)ccc(OCc2nc(-c3ccc(Cl)cc3)c(CCCO)o2)c1F | 2 (≈ 4.73 µM) | 2 (≈ 4.73 µM) | > 64 | 
CCOc1oc(COc2ccc(F)c(C(N)=O)c2F)nc1-c1ccc(Cl)cc1 | 0.06 (≈ 0.147 µM) | 0.03 (≈ 0.0734 µM) | > 64 | 
NC(=O)c1c(F)ccc(OC(CCO)c2nc(-c3ccc(C(F)(F)F)cc3)c(Br)o2)c1F (racemic) | 0.5 (≈ 0.959 µM) | 0.5 (≈ 0.959 µM) |  | 

SMILES | MIC (Staphylococcus aureus [2]) [µg/mL] | MIC [3] [µg/mL] | MIC (Staphylococcus aureus [4]) [µg/mL] | also measured
COc1ccc(-c2nc(COc3ccc(F)c(C(N)=O)c3F)oc2-c2cncs2)cc1 | 2 (≈ 4.51 µM) | 2 (≈ 4.51 µM) |  | 
NC(=O)c1c(F)ccc(OC(CO)c2nc(-c3ccc(Cl)cc3)c(Br)o2)c1F (racemic) | 0.25 (≈ 0.528 µM) | 0.25 (≈ 0.528 µM) |  | 
NC(=O)c1c(F)ccc(OC(CC(O)CO)c2nc(-c3ccc(C(F)(F)F)cc3)c(Br)o2)c1F (racemic) | 0.5 (≈ 0.907 µM) | 0.5 (≈ 0.907 µM) |  | solubility kinetic at 24 h [1]: 100 µg/mL (≈ 181 µM)
NC(=O)c1c(F)ccc(OCc2nc(-c3ccc(OC(F)(F)F)cc3)c(I)o2)c1F | 0.06 (≈ 0.111 µM) | 0.06 (≈ 0.111 µM) | > 64 | 
CN(C)CCC(Oc1ccc(F)c(C(N)=O)c1F)c1nc(-c2ccc(C(F)(F)F)cc2)c(Br)o1 (racemic) | 8 (≈ 14.6 µM) | 16 (≈ 29.2 µM) |  | 
NC(=O)c1c(F)ccc(OCc2nc(-c3ccc(Cl)cc3)c([N+](=O)[O-])o2)c1F | > 64 | > 64 | > 64 | 
NC(=O)c1c(F)ccc(OCc2nc(-c3ccc(C(F)(F)F)cc3)c(Br)o2)c1F | 0.12 (≈ 0.251 µM) | 0.12 (≈ 0.251 µM) | 4 (≈ 8.38 µM) | solubility kinetic at 24 h [1]: 12.5 µg/mL (≈ 26.2 µM)
NC(=O)c1c(F)ccc(OCc2nc(-c3ccc(Cl)cc3)co2)c1F | 4 (≈ 11 µM) | 4 (≈ 11 µM) | > 64 | 
NC(=O)c1c(F)ccc(OC(COP(=O)(O)O)c2nc(-c3ccc(C(F)(F)F)cc3)c(Br)o2)c1F (racemic) |  |  |  | solubility kinetic at 24 h [1]: > 800 µg/mL
NC(=O)c1c(F)ccc(OC(COC(=O)N2CCNCC2)c2nc(-c3ccc(C(F)(F)F)cc3)c(Br)o2)c1F (racemic) |  |  |  | solubility kinetic at 24 h [1]: 200 µg/mL (≈ 323 µM)
COc1oc(COc2ccc(F)c(C(N)=O)c2F)nc1-c1ccc(Cl)cc1 | 0.5 (≈ 1.27 µM) | 0.5 (≈ 1.27 µM) |  | 
COc1ccc(-c2nc(COc3ccc(F)c(C(N)=O)c3F)oc2-c2ccccc2)cc1 | 0.12 (≈ 0.275 µM) | 0.12 (≈ 0.275 µM) | > 64 | 
C=CCc1oc(COc2ccc(F)c(C(N)=O)c2F)nc1-c1ccc(Cl)cc1 | 0.06 (≈ 0.148 µM) | 0.06 (≈ 0.148 µM) | > 64 | 
CC(C)(Oc1ccc(F)c(C(N)=O)c1F)c1nc(-c2ccc(Cl)cc2)c(Br)o1 | > 64 |  |  | 
NC(=O)c1c(F)ccc(OCc2nc(-c3ccc(OC(F)(F)F)cc3)c(Cl)o2)c1F | 0.12 (≈ 0.267 µM) | 0.12 (≈ 0.267 µM) | 8 (≈ 17.8 µM) | 
Cc1nnc(CC(Oc2ccc(F)c(C(N)=O)c2F)c2nc(-c3ccc(C(F)(F)F)cc3)c(Br)o2)o1 (racemic) | 8 (≈ 14 µM) | 16 (≈ 27.9 µM) |  | 
NC(=O)c1c(F)ccc(OCc2nc(-c3ccc(OC(F)(F)F)cc3)c(Br)o2)c1F | 0.06 (≈ 0.122 µM) | 0.03 (≈ 0.0608 µM) | 2 (≈ 4.06 µM) | 
NC(=O)c1c(F)ccc(OCc2nc(-c3ccc(Cl)cc3)c(CO)o2)c1F | 8 (≈ 20.3 µM) | 8 (≈ 20.3 µM) | > 64 | 
NC(=O)c1c(F)ccc(OCc2nc(-c3ccc(OC(F)(F)F)cc3)c(C(F)(F)F)o2)c1F | 0.5 (≈ 1.04 µM) | 0.5 (≈ 1.04 µM) | > 64 | 
NC(=O)c1c(F)ccc(OC(CCC(=O)O)c2nc(-c3ccc(C(F)(F)F)cc3)c(Br)o2)c1F (racemic) | 8 (≈ 14.6 µM) | 8 (≈ 14.6 µM) |  | solubility kinetic at 24 h [1]: 400 µg/mL (≈ 728 µM)
NC(=O)c1c(F)ccc(OCc2nc(-c3ccc(Cl)cc3)c(N)o2)c1F | > 64 | > 64 | > 64 | 
COc1ccc(-c2nc(COc3ccc(F)c(C(N)=O)c3F)oc2C2CC2)cc1 | 0.12 (≈ 0.3 µM) | 0.12 (≈ 0.3 µM) | > 64 | 
